# Assay results as given in ChEMBL document CHEMBL6115053, “Optimization and Characterization of N-Acetamide Indoles as Antimalarials That Target PfATP4” (J Med Chem, 2025).
# Active and inactive are the calls of the source. The calls are words filed in the database; no cut-off is given here.
# How the values were obtained:
# [1] = test system: Plasmodium falciparum; test: Antiplasmodial activity against N-(2,6-difluorophenyl)-2-(6-(5-methyl-1,3,4-oxadiazol-2-yl)-1H-indol-1-yl)acetamide-resistant Plasmodium falciparum Dd2 harbouring ATP4 genome with 2.8 fold CNV by SYBR green staining based analysis; assay type: functional, organism-based
# [2] = test system: Plasmodium falciparum; test: Antimalarial activity against trophozoite stage Plasmodium falciparum 3D7 at 10 times EC50 incubated for 48 hrs by SYBR Green dye based analysis; assay type: functional, organism-based
# [3] = test system: Plasmodium falciparum; test: Antiplasmodial activity against Plasmodium falciparum 3D7 infected in RBC assessed as reduction in extracellular parasite growth measured for 8 hrs by Giemsa-staining based microscopic analysis; assay type: functional; set-up: scale not given: the % may be the effect or the level left
# Summary of the method: (§1)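 Giemsa-stained thin smears were read at 8 h and the percentages of extracellular and intracellular parasites counted, compared with untreated parasites at 0 h.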
# [4] = test system: Plasmodium falciparum; test: Antimalarial activity against Plasmodium falciparum NF54 infected assessed as inhibition of female gamete formation incubated for 48 hrs by automated bright field microscopic analysis; assay type: functional, organism-based; conditions: NF54, 48 h
# [5] = Aqueous solubility in PBS buffer at pH 7.4; assay type: physicochemical
# [6] = test system: HepG2; test: (§2) Cytotoxicity against human HepG2 cells assessed as inhibition of cell growth incubated for 48 hrs by celltiterglo assay; assay type: toxicity, cell-based; conditions: hepg2, 48 h
# [7] = test system: Plasmodium falciparum; test: Antiplasmodial activity against N-(2,6-difluorophenyl)-2-(6-(5-methyl-1,3,4-oxadiazol-2-yl)-1H-indol-1-yl)acetamide-resistant Plasmodium falciparum Dd2 harboring plasmodium falciparum ATP4 F156L mutant by SYBR green staining based analysis; assay type: functional, organism-based
# [8] = Metabolic stability in human liver microsome assessed as intrinsic clearance; assay type: ADME; conditions: microsomes
# [9] = test system: Plasmodium falciparum; test: Antiplasmodial activity against W454-resistant population 3 Plasmodium falciparum 3D7 harboring Plasmodium falciparum ATP4 L928F mutant by LDH assay; assay type: functional, organism-based
# [10] = target: T1, P-type sodium-transporting ATPase4 (Plasmodium falciparum (isolate 3D7), UniProt A0A143ZZK9); test: Inhibition of Plasmodium falciparum 3D7 ATP4 assessed as increase in Na+ concentration in parasite cytosol measured for 60 mins; assay type: subcellular
# T1 sequence (A0A143ZZK9 whole entry): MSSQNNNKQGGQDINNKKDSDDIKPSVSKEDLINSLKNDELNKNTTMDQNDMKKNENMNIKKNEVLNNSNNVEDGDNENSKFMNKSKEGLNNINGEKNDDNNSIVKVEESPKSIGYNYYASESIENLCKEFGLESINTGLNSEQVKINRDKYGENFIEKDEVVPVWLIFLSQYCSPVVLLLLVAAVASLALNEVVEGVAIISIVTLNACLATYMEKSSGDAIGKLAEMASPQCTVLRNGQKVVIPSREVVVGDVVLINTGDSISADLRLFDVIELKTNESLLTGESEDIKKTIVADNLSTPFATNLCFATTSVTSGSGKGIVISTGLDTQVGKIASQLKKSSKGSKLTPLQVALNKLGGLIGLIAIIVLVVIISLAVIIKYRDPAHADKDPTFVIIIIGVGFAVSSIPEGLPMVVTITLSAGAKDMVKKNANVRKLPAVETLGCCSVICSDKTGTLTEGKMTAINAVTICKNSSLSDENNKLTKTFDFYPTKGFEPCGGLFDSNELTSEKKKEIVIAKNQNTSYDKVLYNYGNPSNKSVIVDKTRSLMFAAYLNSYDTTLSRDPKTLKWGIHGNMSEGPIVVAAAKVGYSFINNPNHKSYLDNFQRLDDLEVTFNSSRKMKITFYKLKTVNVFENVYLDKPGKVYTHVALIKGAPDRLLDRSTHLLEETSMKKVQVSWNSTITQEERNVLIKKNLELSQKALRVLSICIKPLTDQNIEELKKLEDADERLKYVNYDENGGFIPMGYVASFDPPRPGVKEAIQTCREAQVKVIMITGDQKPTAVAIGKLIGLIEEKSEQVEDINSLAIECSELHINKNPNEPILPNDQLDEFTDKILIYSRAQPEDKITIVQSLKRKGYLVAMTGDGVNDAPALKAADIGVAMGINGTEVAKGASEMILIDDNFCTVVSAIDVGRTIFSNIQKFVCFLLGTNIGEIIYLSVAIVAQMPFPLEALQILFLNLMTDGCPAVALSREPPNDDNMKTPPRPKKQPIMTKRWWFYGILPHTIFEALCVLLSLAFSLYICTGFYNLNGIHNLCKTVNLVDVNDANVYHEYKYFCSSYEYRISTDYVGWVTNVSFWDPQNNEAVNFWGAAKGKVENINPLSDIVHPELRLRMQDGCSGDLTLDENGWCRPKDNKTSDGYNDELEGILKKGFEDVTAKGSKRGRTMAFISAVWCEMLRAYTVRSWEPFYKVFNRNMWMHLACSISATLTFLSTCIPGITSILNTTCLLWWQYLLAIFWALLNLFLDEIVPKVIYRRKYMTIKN
# [11] = Lipophilicity, logD of compound at pH 7.4 by shake-flask method; assay type: physicochemical; conditions: buffer
# [12] = test system: Plasmodium falciparum; test: Antiplasmodial activity against W454-resistant population 1 Plasmodium falciparum 3D7 harboring Plasmodium falciparum ATP4 L928F mutant by LDH assay; assay type: functional, organism-based
# [13] = test system: Plasmodium falciparum; test: Antiplasmodial activity against multidrug-resistant Plasmodium falciparum Dd2 harboring plasmodium falciparum ATP4 G358S mutant by SYBR green staining based analysis; assay type: functional, organism-based
# [14] = test system: Plasmodium falciparum; test: Antiplasmodial activity against multidrug-resistant Plasmodium falciparum Dd2 harboring plasmodium falciparum ATP4 I398F/P990R/D1247Y mutant by SYBR green staining based analysis; assay type: functional, organism-based
# [15] = target: T2, P-type sodium-transporting ATPase4 (Plasmodium falciparum (isolate 3D7)) (UniProt A0A143ZZK9); test: Inhibition of Plasmodium falciparum 3D7 ATP4 assessed as increase in Na+ concentration in parasite cytosol upto 1000 nM measured for 60 mins; assay type: subcellular
# T2 sequence (whole entry): T1 sequence (A0A143ZZK9 whole entry)
# [16] = test system: Plasmodium falciparum; test: Antiplasmodial activity against Plasmodium falciparum 3D7 infected in human […] cells; assay type: functional, organism-based
# [17] = test system: Plasmodium falciparum; test: Antiplasmodial activity against Plasmodium falciparum 3D7 infected in human […] cells incubated for 72 hrs; assay type: functional, organism-based; conditions: 3D7, 72 h
# [18] = Metabolic stability in mouse liver microsome assessed as intrinsic clearance; assay type: ADME; conditions: microsomes
# [19] = test system: Plasmodium falciparum; test: Antimalarial activity against Plasmodium falciparum NF54 infected assessed as inhibition of male gamete formation incubated for 48 hrs by automated bright field microscopic analysis; assay type: functional, organism-based; conditions: NF54, 48 h
# [20] = test system: Plasmodium falciparum; test: Antiplasmodial activity against N-(2,6-difluorophenyl)-2-(6-(5-methyl-1,3,4-oxadiazol-2-yl)-1H-indol-1-yl)acetamide-resistant Plasmodium falciparum Dd2 harboring plasmodium falciparum ATP4 D425E mutant by SYBR green staining based analysis; assay type: functional, organism-based
# [21] = test system: HepG2; test: Cytotoxicity against human HepG2 cells; assay type: functional
# [22] = test system: Plasmodium falciparum; test: Antiplasmodial activity against Plasmodium falciparum 3D7 infected in RBC assessed as reduction in parasite growth measured for 8 hrs by Giemsa-staining based microscopic analysis; assay type: functional, organism-based; summary of the method: as §1
# [23] = test system: Plasmodium falciparum; test: Antiplasmodial activity against W454-resistant population 2 Plasmodium falciparum 3D7 harboring Plasmodium falciparum ATP4 L928F mutant by LDH assay; assay type: functional, organism-based
# [24] = test system: Plasmodium falciparum; test: Antiplasmodial activity against asexual Plasmodium falciparum 3D7 infected in human […] cells assessed as reduction in parasite growth measured for 72 hrs by LDH assay; assay type: functional, organism-based; conditions: 3D7, 72 h
# [25] = Metabolic stability in rat hepatocyte […] assessed as intrinsic clearance measured per 10^6 cells; assay type: ADME, cell-based; conditions: hepatocytes
# [26] = as §2; assay type: toxicity, cell-based; conditions: HepG2 cells
# [27] = test system: Plasmodium falciparum; test: Antiplasmodial activity against multi-drug resistant Plasmodium falciparum Dd2; assay type: functional, organism-based
# [28] = test system: Plasmodium falciparum; test: Antiplasmodial activity against multidrug resistant Plasmodium falciparum Cam3.1 incubated for 48 hrs by SYBR staining based fluorometer assay; assay type: functional, organism-based; conditions: Cam3.1, 48 h
# [29] = test system: Plasmodium falciparum; test: Antiplasmodial activity against wild type Plasmodium falciparum 3D7 incubated for 48 hrs; assay type: functional, organism-based; conditions: 3D7, 48 h
# [30] = test system: Plasmodium falciparum; test: Antiplasmodial activity against multidrug resistant Plasmodium falciparum W2mef incubated for 48 hrs by SYBR staining based fluorometer assay; assay type: functional, organism-based
# [31] = test system: Plasmodium falciparum; test: Antiplasmodial activity against multidrug-resistant Plasmodium falciparum Dd2 harboring plasmodium falciparum ATP4 G358S mutant; assay type: functional, organism-based
# [32] = test system: Plasmodium falciparum; test: Antiplasmodial activity against N-(2,6-difluorophenyl)-2-(6-(5-methyl-1,3,4-oxadiazol-2-yl)-1H-indol-1-yl)acetamide-resistant Plasmodium falciparum Dd2 harboring plasmodium falciparum ATP4 D425E mutant; assay type: functional, organism-based
# [33] = test system: Plasmodium falciparum; test: Antiplasmodial activity against multidrug-resistant Plasmodium falciparum Dd2 harboring plasmodium falciparum ATP4 I398F/P990R/D1247Y mutant; assay type: functional, organism-based
# [34] = test system: Plasmodium falciparum; test: Antiplasmodial activity against N-(2,6-difluorophenyl)-2-(6-(5-methyl-1,3,4-oxadiazol-2-yl)-1H-indol-1-yl)acetamide-resistant Plasmodium falciparum Dd2 harboring plasmodium falciparum ATP4 F156L mutant; assay type: functional, organism-based
# [35] = test system: Plasmodium falciparum; test: Antiplasmodial activity against Plasmodium falciparum 3D7; assay type: functional, organism-based
# [36] = test system: Plasmodium falciparum; test: Antiplasmodial activity against N-(2,6-difluorophenyl)-2-(6-(5-methyl-1,3,4-oxadiazol-2-yl)-1H-indol-1-yl)acetamide-resistant Plasmodium falciparum Dd2 harbouring ATP4 genome with 2.8 fold CNV; assay type: functional, organism-based
compound,measurement,setting,value
Cc1nnc(-c2ccc3ccn(CC(=O)Nc4ccccc4Cl)c3c2)o1,EC50,[1],901 nM
same,Activity,[2],Active
same,Activity,[3],3.5%
same,EC50,[4],5000 nM
same,solubility kinetic,[5],10.9 µM
same,CC50,[6],> 40000 nM
same,EC50,[7],1160 nM
same,intrinsic clearance (CLint),[8],> 462 µL/min/mg
same,EC50,[9],> 10000 nM
same,IC50,[10],~400 nM
same,logD,[11],3.1
same,EC50,[12],> 10000 nM
same,EC50,[13],1280 nM
same,EC50,[14],2540 nM
same,inhibition,[15],Active
same,EC50,[16],667 nM
same,EC50,[17],569 nM
same,intrinsic clearance (CLint),[18],410 µL/min/mg
same,EC50,[19],3600 nM
same,EC50,[20],786 nM
same,CC50,[21],> 40000 nM
same,Activity,[22],Active
same,EC50,[23],> 10000 nM
same,EC50,[24],667 nM
same,intrinsic clearance (CLint),[25],> 92 uL/min/10^6 cells
Cc1nc(-c2ccc3ccn(CC(=O)Nc4ccccc4Cl)c3c2)no1,CC50 at 48 h,[26],> 40000 nM
same,EC50,[24],955 nM
"O[C@@H](c1cc(C(F)(F)F)nc2c(C(F)(F)F)cccc12)[C@H]1CCCCN1 (racemic) [(S,R)-MEFLOQUINE]",EC50,[27],35 nM
same,EC50,[28],9 nM
same,EC50,[29],23 nM
same,EC50,[30],64 nM
Cc1nnc(-c2ccc3ccn(CC(=O)Nc4ccc(F)cc4F)c3c2)o1,CC50,[6],> 40000 nM
same,EC50,[31],28 nM
same,EC50,[32],30 nM
same,EC50,[33],142 nM
same,EC50,[34],25 nM
same,EC50,[35],16 nM
same,EC50,[36],30 nM
same,EC50,[24],4250 nM
